Results reported in ChEMBL document CHEMBL1129305, “Drug delivery systems. 2. Camptothecin 20-O-poly(ethylene glycol) ester transport forms” (J Med Chem, 1996).

Key:
Mus musculus [1] = assay: Percentage of increased life expectancies (ILS) of mice at a dose of 16 mg/kg camptothecin; ILS = (T/C-1) X 100; format: functional
Summary of the method: (§1)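 Mice bearing P388 leukemia dosed ip on days 1–5 to a total of 16 mg/kg camptothecin equivalents, given as aqueous solution or lipid suspension. Groups were 10–20 mice against untreated controls, with survivors counted at 40 days. Read-outs were mean time to death, T/C and ILS = (T/C−1)×100, compared by Student t test assuming equal variances.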

Mus musculus [2] = assay: Mean time to death at a dose of 16 mg/kg of camptothecin, mice dosed days 1-5; format: ADME, organism-based; parameters: dose 16 mg/kg; details: in vivo; summary of the method: as §1
Mus musculus [3] = assay: Ratio between mean time to death of treated versus control (survivors at 40 days) at a dose of 16 mg/kg of camptothecin, mice dosed days 1-5; format: functional; summary of the method: as §1
[4] = Half life in PBS buffer (pH 5.6) at 37 degree C; format: ADME
Summary of the method: (§2)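 Hydrolysis run at 37 °C in PBS, pH 5.6 or pH 7.4 as stated in the line. Half-life is the time for loss of the ester. Runs done in duplicate, with SD ±10%.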

[5] = Half life in PBS buffer (pH 7.4) at 37 degree C; format: ADME; summary of the method: as §2
[6] = Half life in rat plasma at 37 degree C; format: ADME, organism-based
Summary of the method: (§3)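 Ester incubated at 37 °C in rat or human plasma. Half-life recorded as disappearance of the transport form, with release of parent drug also followed over time. Runs done in duplicate, with SD ±10%.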

[7] = Half life in human plasma at 37 degree C; format: ADME, organism-based; summary of the method: as §3
[8] = Half life in PBS buffer (pH 7.4) at 37 degree C (DMSO employed as cosolvent); format: ADME; details: PBS buffer with DMSO as cosolvent
Summary of the method: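 Hydrolysis run at 37 °C in PBS pH 7.4 with DMSO as cosolvent. Half-life recorded in duplicate, with SD ±10%.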

SMILES	ILS at 16 mg/kg (Mus musculus [1]) [%]	Mean time to death (Mus musculus [2]) [days]	T/C (Mus musculus [3])	half-life [4] [h]	half-life [5] [h]	half-life [6] [h]	half-life [7] [h]	half-life [8] [h]
CC[C@@]1(O)C(=O)OCc2c1cc1n(c2=O)Cc2cc3ccccc3nc2-1 [CAMPTOTHECIN]	193	38.7	2.93	–	–	–	–	–
CC[C@@]1(OC(=O)CN)C(=O)OCc2c1cc1n(c2=O)Cc2cc3ccccc3nc2-1.O=C(O)C(F)(F)F	64	21.7	1.64	16	3.5	0.5	0.25	–
CC[C@@]1(OC(C)=O)C(=O)OCc2c1cc1n(c2=O)Cc2cc3ccccc3nc2-1	–	–	–	–	–	–	–	> 72
